Source: PubChem BioAssay
This is one part of a sample in which hits are shown more often than they occur.
IDH1 mut inh – inhibitors of human IDH1 R132H. 0.18% of 70,000 active. O75874. IDH1 R132H reductase, diaphorase/resazurin fluorescence, 60 min. inhibition, % at 10 µM. AID 624101; in the data active = inhibition above about 34%;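 note: 0% = DMSO and 100% = no enzyme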
Target sequence (O75874 whole entry R132H): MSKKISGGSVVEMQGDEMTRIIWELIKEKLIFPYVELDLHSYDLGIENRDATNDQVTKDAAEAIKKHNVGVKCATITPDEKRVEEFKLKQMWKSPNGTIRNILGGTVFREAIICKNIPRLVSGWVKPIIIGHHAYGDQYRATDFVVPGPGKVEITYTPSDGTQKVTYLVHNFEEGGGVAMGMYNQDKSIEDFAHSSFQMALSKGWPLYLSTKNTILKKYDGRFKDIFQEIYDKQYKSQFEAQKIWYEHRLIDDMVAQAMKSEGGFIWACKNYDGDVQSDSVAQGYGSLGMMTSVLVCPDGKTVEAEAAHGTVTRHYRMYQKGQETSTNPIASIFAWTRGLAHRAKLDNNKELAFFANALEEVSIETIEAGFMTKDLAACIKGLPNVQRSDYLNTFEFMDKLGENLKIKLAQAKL
T cruzi growth-1 – T. cruzi proliferation inhibition. T. cruzi beta-gal in NIH3T3, GalScreen luminescence, 90 h. inhibition, % at 8.34 µM. 5.9% of 77,000 active. AID 624255;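 active = mean inhibition above about 93%, with at least 55% of replicates each passing it, limit read from the data, passing the limit was not always enough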
KDM4C inh – KDM4C (human) demethylase inhibition; inhibition, % at 12.5 µM; AID 720574; 0.15% of 96,000 active; GST-KDM4C 2-372, H3K9me3 peptide, LANCE TR-FRET;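 active = mean replicate inhibition above about 25%, with at least 55% of replicates also reaching it, limit read from the data, passing the limit was not always enough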
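material = GST-tagged GASC-1 (JMJD2C) catalytic fragment, aa 2-372 | amount = enzyme final amount 10 nM | medium = HEPES buffer, pH 7.5, plus ascorbate | also added = H3K9me3 peptide substrate, Fe(II), 2-oxoglutarate | dosing = single dose | times = 30 min demethylation and 1 h detection at room temperature | detection = LANCE TR-FRET | read-out basis = Fall in 671/618 emission ratio as inhibition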
T cruzi growth-2 – blocks T. cruzi growth in NIH3T3 host cells | shares compounds with T cruzi growth-1 | T. cruzi beta-gal in NIH3T3, GalScreen luminescence, 90 h | inhibition, % at 8.35 µM | 72% of 5,600 active;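 active = mean replicate inhibition above about 95% and at least 55% of replicates individually reaching it, limit read from the data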
T cruzi growth-3 – inhibitors of T. cruzi proliferation; shares compounds with T cruzi growth-1; T. cruzi beta-gal in NIH3T3, GalScreen luminescence, 90 h; inhibition, % at 2.09 µM; 21% of 5,600 active; AID 651740;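 active = mean inhibition above about 95%, with at least 55% of replicates also reaching it, limit read from the data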;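 note: plate controls were neutral control median for no effect and positive control median for full effect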
NIH3T3 tox – NIH/3T3 (mouse) viability loss | shares compounds with T cruzi growth-1 | NIH/3T3 viability, CellTiter-Glo ATP luminescence, 90 h | 14% of 5,600 active | cytotoxicity (signal decrease), % at 8.35 µM;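 active = mean signal decrease across replicates above about 35% based on untreated-well scatter, with enough replicates individually passing, limit read from the data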;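 note: 0% = median of neutral control wells and 100% = median of positive control wells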
3T3 cytotox 2 – kills mouse NIH/3T3 fibroblasts. shares compounds with T cruzi growth-1. NIH/3T3 viability, CellTiter-Glo ATP luminescence, 90 h. inhibition, % at 24.9 µM. 56% of 5,600 active. AID 651744;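 active = mean loss of cell viability signal at or above a set limit, and enough replicates individually reaching it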;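 note: 0% = median of neutral control wells and 100% = median of positive control wells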
Active calls of the source: *.

CC(C)NC(=O)Nc1cccc2c1O[C@@H](CN(C)Cc1ccc(Oc3ccccc3)cc1)[C@H](C)CN([C@H](C)CO)C2=O was read as IDH1 mut inh 0, T cruzi growth-1 70 and KDM4C inh -1.
`C[C@H]1CN([C@@H](C)CO)S(=O)(=O)c2ccc(Br)cc2O[C@H]1CN(C)S(=O)(=O)c1ccccc1F` gave T cruzi growth-1 74 and KDM4C inh 1.
Screening CC(C)NC(=O)N1CCCCN2[C@H](CO)[C@H](c3ccc(C#CC4CC4)cc3)[C@@H]2C1 returned T cruzi growth-1 30 and KDM4C inh 3.
Screening CCCC#Cc1cnc2c(c1)C(=O)N([C@H](C)CO)C[C@@H](C)[C@@H](CN(C)C(=O)Nc1cc(F)ccc1F)O2 returned IDH1 mut inh 0, T cruzi growth-1 14 and KDM4C inh 4.
`COc1ccc(CCNS(=O)(=O)c2cc([N+](=O)[O-])ccc2C)cc1OC` gave IDH1 mut inh 0.
For COc1cccc(C#Cc2ccc3c(c2)O[C@H](CN(C)C(C)=O)[C@H](C)CN([C@@H](C)CO)S3(=O)=O)c1 the results were IDH1 mut inh 2, T cruzi growth-1 50 and KDM4C inh 0.
`COc1ccc(CN2C(=O)C(O)(CC(=O)c3cccnc3)c3ccccc32)cc1OC` (stereo not given) gave IDH1 mut inh 0.
CN(C)C(=O)c1cccc(-c2ccc3c(c2)[C@@H]2[C@@H](CCN2C(=O)c2ccccc2F)[C@@H](CO)N3)c1 was read as T cruzi growth-1 106*, KDM4C inh 1, T cruzi growth-2 100*, T cruzi growth-3 68, NIH3T3 tox 12 and 3T3 cytotox 2 16.
CCC(=O)N1CC[C@@H]2[C@H]1c1cc(-c3cccc(F)c3)ccc1N(C)[C@H]2CO was read as T cruzi growth-1 62 and KDM4C inh 1.
Screening O=C(C[C@@H]1CC[C@@H]2[C@H](COC[C@H](O)CN2Cc2cc(F)ccc2F)O1)N1CCc2ccccc2C1 returned T cruzi growth-1 100*, KDM4C inh 1, T cruzi growth-2 83, T cruzi growth-3 4, NIH3T3 tox -15 and 3T3 cytotox 2 20.
`O=C(NCC[C@H]1CC[C@H](NC(=O)C2CCC2)[C@@H](CO)O1)c1cnccn1` gave IDH1 mut inh -1, T cruzi growth-1 52 and KDM4C inh 0.
`C[C@@H]1CN([C@H](C)CO)S(=O)(=O)c2ccc(C3=CCCC3)cc2O[C@H]1CN(C)C(=O)Cc1ccncc1` gave IDH1 mut inh 25, T cruzi growth-1 73 and KDM4C inh 0.
Screening Cc1ccccc1-c1nc(SCC(=O)Nc2ccc(F)c(Cl)c2)n[nH]1 returned IDH1 mut inh 0.
Screening COCC(=O)N1CCCCN2[C@H](CO)[C@H](c3ccc(-c4ccc(OC)cc4)cc3)[C@@H]2C1 returned T cruzi growth-1 103*, KDM4C inh 1, T cruzi growth-2 76, T cruzi growth-3 11, NIH3T3 tox 22 and 3T3 cytotox 2 32*.
Screening Cc1ccc2ccc(C(Nc3ccccn3)c3ccc(Cl)c(Cl)c3)c(O)c2n1 (stereo not given) returned IDH1 mut inh 0.
Cc1ccc(NC(=O)C(=O)NCc2ccccn2)cc1C was read as IDH1 mut inh 0.
Screening COc1ccc2c3c(n(C)c2c1)[C@H](CO)NCC31CCN(C(=O)c2cccc(F)c2)CC1 returned KDM4C inh -2.
For Cc1noc(C)c1S(=O)(=O)N(C)C[C@@H]1OCCCC[C@@H](C)Oc2ccc(NC(=O)Nc3cccc4ccccc34)cc2C(=O)N([C@@H](C)CO)C[C@H]1C the results were IDH1 mut inh 5, T cruzi growth-1 104*, KDM4C inh -3, T cruzi growth-2 84, T cruzi growth-3 55, NIH3T3 tox -14 and 3T3 cytotox 2 -5.
C[C@H](CO)N1C[C@H](C)[C@H](CN(C)Cc2ccncc2)Oc2ncc(-c3cc4ccccc4o3)cc2C1=O was read as IDH1 mut inh 0, T cruzi growth-1 92 and KDM4C inh 1.
Screening C=CCN1C(=O)[C@]2(O[C@H](CCO)[C@@H]([Si](C)(C)c3ccc(OC)cc3)[C@@H]2C)c2cc(NC(=O)[C@H](C)O)ccc21 returned IDH1 mut inh 0.
`C[C@@H]1CCCCO[C@H](CN(C)C(=O)Nc2ccc(C(F)(F)F)cc2)[C@H](C)CN([C@@H](C)CO)C(=O)c2cc(NC(=O)Nc3ccc4c(c3)OCO4)ccc2O1` gave IDH1 mut inh -2, T cruzi growth-1 117*, KDM4C inh -3, T cruzi growth-2 107*, T cruzi growth-3 109*, NIH3T3 tox -7 and 3T3 cytotox 2 6.
